# GPR7 antag: blocks human GPR7 receptor signaling | P48145 | GPR7-expressing cells, fluorescence antagonist assay | inhibition, % at 4.4 µM | hit rate 1.1% among 290,000 | AID 1861; in the data active means inhibition above about 16%, passing the limit was not always enough;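 further: cells stimulated with the agonist NPW; 0% = agonist with vehicle and 100% = vehicle without agonist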
# EP2 antag: EP2 receptor (human) inhibition | hit rate 0.52% among 260,000 | C6 glioma cells expressing human EP2, cAMP TR-FRET; cells stimulated with saturating PGE2 | AID 1422 | inhibition, % at 25 µM;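 active means percent inhibition above 40 after rounding to a whole number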;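 further: rat C6 glioma host cells with rolipram phosphodiesterase inhibitor present; the protocol text gives 20 µM as final concentration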
# OX1R antag-1: OX1R (human) antagonism; OX1R-expressing cells, FRET antagonist read-out; inhibition, % at 6.6 µM; hit rate 1.8% among 330,000; AID 485270; in the data active means inhibition mostly above about 38%, no sharp cut-off; inactive means mostly below about 40%;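 further: 0% = agonist challenge alone and 100% = reference antagonist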
# Target sequence (O43613 whole entry, looked up): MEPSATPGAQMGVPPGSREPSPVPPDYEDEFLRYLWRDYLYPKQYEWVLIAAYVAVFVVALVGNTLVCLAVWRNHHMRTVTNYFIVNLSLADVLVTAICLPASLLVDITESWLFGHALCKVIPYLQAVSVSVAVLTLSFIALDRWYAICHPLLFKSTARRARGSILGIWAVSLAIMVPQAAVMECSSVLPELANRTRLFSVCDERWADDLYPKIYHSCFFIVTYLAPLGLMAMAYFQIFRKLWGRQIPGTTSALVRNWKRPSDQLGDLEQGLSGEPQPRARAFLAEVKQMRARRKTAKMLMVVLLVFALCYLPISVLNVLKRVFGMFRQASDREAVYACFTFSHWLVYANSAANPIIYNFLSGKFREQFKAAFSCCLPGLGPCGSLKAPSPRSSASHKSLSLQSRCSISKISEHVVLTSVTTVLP
# CHO parental Ca: counter-screen: ATP calcium response change in parental CHO cells; parental CHO-K1, ATP-induced calcium, Fluo-8 fluorescence; hit rate 0.63% among 330,000; inhibition, % at 5.6 µM; AID 463079;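 active means inhibition above that plate's mean sample inhibition plus 3 SD, cut at about 26% in these data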;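 further: 0% = ATP-challenged DMSO wells and 100% = DMSO wells without ATP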
#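 Measured by: calcium-sensitive Fluo-8 fluorescence / Test system: CHO parental line / Controls: ATP-challenged DMSO wells low, unchallenged DMSO wells high / Measure: % inhibition / Compound: single nominal dose of 5.6 µM per compound / Replicates: single well per compound, no replicates / Reagent: ATP as calcium-mobilizing challenge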
# EP2 mod: modulators of human EP2 prostaglandin E2 receptor; EP2-expressing cells, cAMP HTRF FRET, PGE2 co-stimulation; hit rate 0.83% among 260,000; AID 940; induction, % at 25 µM;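 active means compounds whose cAMP rise, as percent of the full-agonist control response, exceeds 60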;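 further: rat C6 glioma line stably carrying human EP2 under a CMV promoter; the protocol text gives 20 µM as final concentration; 100% = response of wells given 1 µM PGE2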
# OX1R antag-2: human HCRTR1 antagonism. O43613. CHO/OX1R cells, Fluo-8 calcium fluorescence, orexin A. inhibition, % at 5 µM. hit rate 0.43% among 330,000;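 active means inhibition above its plate's threshold, mean inhibition of all tested compounds on the plate plus 3 SD, cut at about 37% in these data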;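 further: 0% = orexin A challenge wells and 100% = SB-334867-A antagonist wells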
# OX1R HTRF confirm: confirmation of human orexin 1 receptor antagonists, HTRF format; shares compounds with OX1R antag-1; OX1R-expressing cells, HTRF antagonist assay; inhibition, % at 6.6 µM; hit rate 49% among 1,800; AID 492964; in the data active means inhibition above about 55%;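 further: CHO cells expressing OX1R stimulated with orexin A at about EC80; 0% = agonist challenge alone and 100% = reference antagonist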
# CHO-K1 HTRF: counter-screen: parental CHO-K1 HTRF response | shares compounds with OX1R antag-1 | parental CHO-K1 cells, HTRF counterscreen | inhibition, % at 6.6 µM | hit rate 48% among 1,800; in the data active means inhibition above about 17%;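 further: 0% = agonist challenge with vehicle and 100% = vehicle alone without agonist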
# Starred values were filed as active, the others as inactive; x = no result shown. Compounds with a hit are over-represented: about 3.7% of the library has one in this group of screens.
SMILES,GPR7 antag,EP2 antag,OX1R antag-1,CHO parental Ca,EP2 mod,OX1R antag-2,OX1R HTRF confirm,CHO-K1 HTRF
Cc1cc(C)nc(SCC(=O)c2cc3ccccc3oc2=O)n1,-5,7,19,-17,6,-24,x,x
Cc1nc(Cl)sc1C(=O)Nc1ccccc1,1,14,17,-2,18,1,x,x
CCN(CC)CCNC(=O)C(=O)NCC1OCCN1S(=O)(=O)c1ccc([N+](=O)[O-])cc1 (stereo unspecified),3,9,92*,1,-5,-6,41,64*
Cc1cc(C)c(C(N)=O)c(Nc2cccc(Cl)c2C)n1,-12,9,13,-10,-9,-12,x,x
COc1ccc(C2CCN(Cc3cccnc3)CC2O)cc1 (stereo unspecified),-14,14,96*,-5,19,-16,16,3
Cc1cc[n+](CC(=O)c2cc3ccccc3oc2=O)cc1,10,7,78*,-6,-31,-7,69*,86*
Cc1cccc(OCc2nnc(SCC(=O)OC3CCCCC3)o2)c1,2,4,21,3,22,-15,x,x
CCOC(=O)c1ccc(Nc2cc(C)nc(-c3ccccc3)n2)cc1,6,x,83*,8,x,26,29,15
Cc1ccc(N2CN=c3s/c(=C\c4cccnc4)c(=O)n3C2)cc1,-2,22,99*,2,-24,-23,36,49*
O=C(CCS(=O)(=O)c1cccc2nsnc12)NCc1ccccc1,-15,10,120*,-17,12,-26,40,39*
CC(C)(C)c1ccc(/C=N/NC(=O)CN2CCS(=O)(=O)CC2)cc1,-9,x,5,-7,x,-3,x,x
Cc1cccc(C)c1NC(=O)NCCSc1snnc1C,1,3,10,-8,10,-4,x,x
CC(C)(C)NC(=O)c1ccc2c(c1)N(CC(=O)N1CCCC1)C(=O)C(C)(C)O2,-8,x,-4,-8,x,-26,x,x
CCOc1ccc2c(c1)S/C(=C\c1cccs1)C(=O)N2,-11,6,81*,-13,16,8,72*,5
[O-][n+]1onc2c3ccnnc3ccc21,2,13,150*,-9,15,1,50,83*
O=Nc1c(-c2ccccc2)cc2ccccn12,4,9,153*,-8,-5,-4,64*,86*
COCCn1c(-c2ccc(Br)cc2)csc1=Nc1cccnc1,-3,6,12,-3,10,-15,x,x
O=c1[nH]c2ccccc2n1CCCNCCc1ccc(F)cc1,x,18,x,x,-33,x,x,x
O=[N+]([O-])c1cc(-c2nc(-c3ccncc3)no2)cc([N+](=O)[O-])c1,3,0,78*,0,-22,-31,72*,63*
CN(CC(=O)NC1CCCCC1)S(=O)(=O)c1cccc2nsnc12,-14,4,95*,-27,16,-30,56*,37*
Cc1nc(SC(C)C(=O)NCc2ccc3c(c2)OCO3)nc(C)c1C (stereo unspecified),x,x,1,-14,x,-8,x,x
COc1c(O)cc(O)c2c(=O)cc(-c3ccccc3)oc12,x,x,19,-5,x,18,x,x
O=C(O)Cc1ccc(NC(=O)c2ccc3c(c2)C(=O)N(CC2CCCO2)C3=O)cc1 (stereo unspecified),1,x,79*,-14,x,-3,43,43*
CN(c1ccccc1)S(=O)(=O)c1cccc(C(=O)OCC(=O)NCc2ccccc2)c1,x,x,24,-17,x,-4,x,x
CCOCCCNC(=O)CN1C(=O)/C(=C/c2ccccc2)Sc2ccccc21,-6,4,81*,-14,17,12,87*,9
SMILES,GPR7 antag,EP2 antag,OX1R antag-1,CHO parental Ca,EP2 mod,OX1R antag-2,OX1R HTRF confirm,CHO-K1 HTRF
COc1ccc(N(C)S(=O)(=O)c2cccc3cccnc23)c(OC)c1,-1,7,22,0,-23,-9,x,x
COc1ccc2cc(C(=O)C3CCCN(C(=O)c4cnccn4)C3)ccc2c1 (stereo unspecified),6,11,97*,-12,-28,-15,19,-6
CCOC(Cn1c(-c2ccc(OC)cc2)nc2ccccc21)OCC,2,4,17,-15,9,-35,x,x
O=C(Cn1ncc2cccn2c1=O)NCc1ccc(F)cc1,x,x,x,x,-5,x,x,x
CC1Cc2ccccc2N1C(=O)COC(=O)/C=C/c1cccc(F)c1 (stereo unspecified),x,x,8,-8,x,-12,x,x
COCCN1Cc2cccc(C(=O)Nc3cccc(-c4nc5ccccc5[nH]4)c3)c2C1=O,11,10,86*,-14,-35,-3,60*,3
COc1ccc(-n2nnc3c(SCC(=O)Nc4ccc5c(c4)OCCO5)ncnc32)cc1,-1,x,20,3,12,-10,x,x
Cc1ccc(C)c(Cn2c(=O)n(C)c(=O)c3sccc32)c1,-18,x,3,12,x,-15,x,x
CN(C(=O)CSc1ncc(C(F)(F)F)cc1Cl)c1c(N)n(Cc2ccccc2)c(=O)[nH]c1=O,-2,2,89*,-2,5,20,68*,4
CCC(=O)Nc1nnc(SCC(=O)c2ccc3c(c2)Cc2ccccc2-3)s1,4,x,16,-6,29,-7,x,x
COc1cc2c(cc1OC)-c1c(OC)c(OC)cc3ccnc(c13)C2=O,-15,x,80*,-7,22,-11,47,26*
CC1CCCCN1C(=O)Cn1cnc2cc([N+](=O)[O-])ccc2c1=O (stereo unspecified),-8,2,123*,-13,-25,-10,81*,86*
CCc1nc2ccc(C(=O)Nc3cccc(C(C)=O)c3)cc2nc1CC,-8,9,81*,-19,-8,1,33,5
c1ccc2sc(SCSc3nc4ccccc4s3)nc2c1,-10,6,31,-11,-11,-23,x,x
Cc1cc2c(ccc3c2no[n+]3[O-])nn1,-4,3,166*,-6,-7,-10,51,76*
CCCCn1c(=O)[nH]c(=O)c2c1nc(-c1ccccc1F)n2Cc1ccccc1,-7,6,16,-19,53,-37,x,x
O=C(N=Nc1c(O)[nH]c2ccccc12)c1cccs1,2,8,108*,-16,-25,5,101*,18*
C=CCn1c(SCC(=O)Nc2sccc2C(N)=O)nc2ccccc2c1=O,-16,8,31,-27,-15,-22,x,x

# Bioassay records from PubChem BioAssay.
